Results as given in ChEMBL document CHEMBL1140400, “Synthesis and anthelmintic properties of arylquinolines with activity against drug-resistant nematodes” (2005).

Tests used:
Format in all cases: functional
Haemonchus contortus [1] = assay: Lethal dose against Haemonchus contortus using NemaTox assay
Outline: (§1)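 Larval development assay in agar matrix: 80–100 nematode eggs per well with compound at twofold serial dilutions from 100 μg/mL downward; wells supplemented with nutrient medium, incubated at 26 °C until control larvae reached the L3 stage. Day 5 qualitative larval assessment; LD99 taken as lowest concentration inhibiting development in 99% of larvae present.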

Haemonchus contortus [2] = assay: Lethal dose against Haemonchus contortus CAVR (ivermectin resistant) using NemaTox assay; outline: as §1
Haemonchus contortus [3] = assay: Lethal dose against Haemonchus contortus VSRG (benzimidazole resistant) using NemaTox assay; outline: as §1
Haemonchus contortus [4] = assay: Lethal dose against Haemonchus contortus Lawes ( levamisole and benzimidazole resistant) using NemaTox assay; outline: as §1
[5] = tested on: Teladorsagia circumcincta; assay: Lethal dose against Ostertagia circumcincta using NemaTox assay; outline: as §1
[6] = tested on: Trichostrongylus colubriformis; assay: Lethal dose against Trichostrongylus colubriformis using NemaTox assay; outline: as §1
Haemonchus contortus [7] = assay: Lethal dose against Haemonchus contortus (susceptible) using NemaTox assay; outline: as §1

Row | Structure (SMILES) | LD99 (Haemonchus contortus [1]) [µg/mL] | LD99 (Haemonchus contortus [2]) [µg/mL] | LD99 (Haemonchus contortus [3]) [µg/mL] | LD99 (Haemonchus contortus [4]) [µg/mL] | LD99 [5] [µg/mL] | LD99 [6] [µg/mL] | LD99 (Haemonchus contortus [7]) [µg/mL]
1 | COc1cc(Cl)nc2ccccc12 | 25 |  |  |  |  |  | 
2 | COc1cc(OC)c2cc(Cl)ccc2n1 | 12.5 | 6.3 | 13 | 8.8 | 13 | 25 | 13
3 | COc1nc2ccccc2c(OC)c1-c1ccccc1 | 25 |  |  |  |  |  | 
4 | COc1cc(OC)c2c(C)cc(C)cc2n1 | 25 |  |  |  |  |  | 
5 | COc1cc(OC)c2cccc(-c3ccccc3)c2n1 | 12.5 | 3.1 | 4.4 | 6.3 | 6.3 | 50 | 6.3
6 | COc1ccc(-c2cccc3c(OC)cc(OC)nc23)cc1 | 12.5 | 3.1 | 6.3 | 3.1 | 3.1 | 6.3 | 6.3
7 | COc1ccc(-c2ccc3nc(OC)cc(OC)c3c2)cc1 | 3.1 | 1.6 | 2.2 | 1.6 | 3.1 | 3.1 | 3.1
8 | COc1cc(OC)c2cc(-c3ccccc3)ccc2n1 | 3.1 | 3.1 | 3.1 | 3.1 | 3.1 | 6.3 | 3.1
9 | c1ccc([C@H]2CN3CCSC3=N2)cc1 [LEVAMISOLE] |  | 0.78 | 1.6 | >100 |  |  | 1.6
10 | c1ccc2[nH]c(-c3cscn3)nc2c1 [THIABENDAZOLE] |  | 0.16 | 5 | 5 |  |  | 0.16
